Screening data as filed in PubChem BioAssay.
Gli-Sufu antag = Gli-Sufu pathway antagonists, primary screen, luciferase luminescence, Sufu-KO-LIGHT cells, uHTS | Sufu-KO-LIGHT fibroblasts, Gli luciferase reporter luminescence | inhibition, % at 5 µM | 0.74% of 340,000 active | AID 588413, 2011;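 active = inhibition above about 55%, limit read from the data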;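 also: 0% = DMSO-treated cells and 100% = wells with medium but no cells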
697 NFkB inh = inhibitors of PMA/ionomycin-induced NF-kB reporter, 697 cells, primary screen, B-cell NF-kB inhibitor project, cell-based, luminescence, uHTS; inhibition, % at 4 µM; 697 B-cell NF-kB luciferase reporter, 16 h; AID 435022, 2010; 0.33% of 330,000 active; in the data active = inhibition above about 35%
Jurkat NFkB inh = inhibitors of induced NF-kB luciferase reporter, primary screen, TCR NF-kB activation inhibitor project, cell-based, luminescence, uHTS. Jurkat, PMA/ionomycin-induced NF-kB luciferase reporter. inhibition, % at 4 µM. 0.53% of 330,000 active. AID 435003, 2010; in the data active = inhibition above about 50%
CHOP UPR activ = activators of apoptotic CHOP UPR arm, primary screen, cell-based, CHO-CHOP luciferase reporter, luminescence, uHTS. UPR activation; percent of tunicamycin response over DMSO baseline. activation, % at 10 µM. 0.34% of 330,000 active;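 active = at 10 µM dose, activation of 40% or more, normalized to positive control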;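 also: 100% = tunicamycin at 10 µg/mL and 0% = DMSO alone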
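Material: CHO-CHOP cells, stable luciferase reporter of PERK-eIF2a-CHOP signalling; quantity: 500 reporter cells seeded per well; buffer or medium: F12 medium containing 10% fetal bovine serum; compound: one dose, 10 µM in 0.5% DMSO; incubation: 6 h compound treatment, 37 °C; measured by: Steady-Glo luciferase luminescence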
XBP1 UPR activ = activators of adaptive XBP1 UPR arm, primary screen, cell-based, CHO-XBP1 luciferase reporter, luminescence, uHTS | 0.33% of 330,000 active | AID 463104, 2010 | activation, % at 20 µM | IRE1-XBP1 UPR activation; percent of tunicamycin response, DMSO as zero;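 active = versus positive control, 20 µM dose yields 30% or more activation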;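 also: 100% = tunicamycin at 10 µg/mL and 0% = DMSO only wells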
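Signal: luciferase luminescence; Assay system: CHO-XBP1 luciferase reporter cells; Amount: one thousand reporter cells per well; Dosing: 20 µM single concentration, DMSO 1%; Benchmarks: high control tunicamycin 10 µg/mL final, low control DMSO vehicle only; Schedule: 6 h compound exposure at 37 °C, 5% CO2; Evaluation: percent activation relative to tunicamycin reference.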
CHOP inhibitor = inhibitors of CHOP promoter induction, primary screen, cell-based, unfolded protein response, luciferase reporter. CHO-K1 CHOP-promoter luciferase, tunicamycin-induced, 15-18 h. inhibition, % at 10 µM. 3.8% of 220,000 active;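 active = compounds that reduced the stress-induced luciferase reporter signal by more than about 70% of percent inhibition, limit read from the data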;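 also: 0% = tunicamycin plus vehicle and 100% = wells without tunicamycin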
Gli antag conf = Gli-SUFU pathway antagonists, confirmation, single concentration, luciferase luminescence, Sufu-KO-LIGHT cells; shares compounds with Gli-Sufu antag; Gli luciferase reporter; inhibition, % at 5 µM; 40% of 2,500 active; AID 602428, 2012;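 active = mean inhibition at 5 µM reaching about 45%, limit read from the data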;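 also: plate controls were DMSO-treated cells for no effect and wells lacking cells for full effect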
Gli cytotox = cytotoxicity in Sufu-KO-LIGHT cells, confirmation, cytotoxicity control for Gli-SUFU antagonist project, cell-based, ATP luminescence, single concentration | AID 651994, 2013 | cytotoxicity, % at 5 µM | 32% of 2,500 active | shares compounds with Gli-Sufu antag;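 active = mean cytotoxicity at 5 µM above about 25%, limit read from the data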;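 also: cells exposed to compound overnight for roughly 16 to 18 hours; plate controls were DMSO wells with cells for no effect and medium without cells for full effect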
Wnt3a counter = Wnt3a reporter signal inhibition, confirmation, counter-screen for Gli-SUFU antagonist project, Wnt-LIGHT cells, luminescence, single concentration. shares compounds with Gli-Sufu antag. Wnt3a-driven luciferase reporter. AID 651995, 2013. 20% of 2,500 active. inhibition, % at 6.25 µM;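 active = mean inhibition above about 25%, limit read from the data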
An asterisk follows results filed as active; . = not tested or not shown. Shown are actives, neighbours in structure and some others; about 3.9% of the full set was active somewhere.

SMILES	Gli-Sufu antag	697 NFkB inh	Jurkat NFkB inh	CHOP UPR activ	XBP1 UPR activ	CHOP inhibitor	Gli antag conf	Gli cytotox	Wnt3a counter
CCCN(CC(=O)Nc1ccccc1C)C(=O)C1CCN(S(=O)(=O)c2ccccc2C(F)(F)F)CC1	2	21	-7	-3	0	.	.	.	.
CCN(CC)S(=O)(=O)c1cc(NC(=O)CNc2cccc(S(=O)(=O)N3CCOCC3)c2)ccc1C	95*	-3	23	-1	-4	.	46*	36*	10
CCN(CC(=O)NCc1cccs1)C(=O)c1ccc(-c2cccc(C(F)(F)F)c2)o1	-1	7	3	1	-3	.	.	.	.
Cc1c(C(=O)N2CCCCC2C)sc2nc3n(c(=O)c12)CCC3 (stereo not drawn)	2	1	1	-2	-5	.	.	.	.
Cc1nnc(SCC(=O)NCC2COc3ccccc3O2)s1 (stereo not drawn)	-6	16	-3	0	1	.	.	.	.
CCOC(=O)c1ccc(NC(=O)Nc2ccc(OC)c(OC)c2)cc1	61*	-17	-4	1	-2	12	24	8	-9
CCOC(=O)c1ccc(NC(=S)N(CCCN2CCN(C)CC2)Cc2cccs2)cc1	60*	1	-23	1	-1	21	10	27*	-19
CCOc1cc(C(C(=O)NCC2CCCO2)N(C(=O)Cn2nnc3ccccc32)c2ccc(OC)c(OC)c2)ccc1O (stereo not drawn)	57*	16	8	0	2	.	9	15	-27
Cc1cc(=O)[nH]c(SCC(=O)/C=C2\N(C)c3ccccc3C2(C)C)n1	68*	4	13	-3	-3	41	61*	25	27*
CCN(C(=O)COC(=O)c1cc2ccccc2cc1OC)c1c(N)n(Cc2ccccc2)c(=O)[nH]c1=O	-4	.	.	.	.	.	.	.	.
Cc1cc(NC(=O)C(C)SCC(=O)OCC(=O)Nc2c(C)cccc2C(C)C)no1 (stereo not drawn)	-6	-10	-7	-1	-1	.	.	.	.
N=c1c(S(=O)(=O)c2ccc(Br)cc2)cc2c(=O)n3ccccc3nc2n1C1CCCC1	16	-11	-10	3	3	.	.	.	.
COc1ccc(COc2ccccc2C(=O)NCc2ccccc2)cc1F	53	-49	15	3	0	51	20	15	12
COc1cccc(NC(=O)CCS(=O)(=O)c2ccc3c(c2)oc(=O)n3C)c1	51	-8	20	1	-1	.	18	26*	-25
COC(=O)c1c(C)oc2ccc(N(C(=O)c3ccncc3)S(=O)(=O)c3ccc(C)cc3C)cc12	61*	-1	33	7	2	69	49*	27*	36*
O=c1nc(N/N=C/c2ccccn2)cn[nH]1	67*	-50	7	-4	-1	64	71*	33*	78*
O=C(NN=C1CCCC1)c1[nH]c2ccc(Br)cc2c1-c1ccccc1	-7	31	2	0	-1	31	.	.	.
Cc1ccc(C)c(C(=O)COC(=O)c2cc([N+](=O)[O-])ccc2N2CCOCC2)c1	9	-5	26	2	2	.	.	.	.
Cc1nnc2c(N3CCN(CCO)CC3)nc3ccccc3n12	0	-1	10	2	-2	.	.	.	.
O=[N+]([O-])c1ccc(O)c(-c2nc(-c3ccccc3)c(-c3cccs3)[nH]2)c1	52	-8	12	7	9	85*	70*	11	67*
Cc1onc(-c2c(Cl)cccc2Cl)c1C(=O)N(C)Cc1ccccc1	-1	-73	15	1	-5	.	.	.	.
O=C(COC(=O)c1ccc2[nH]c3c(c2c1)CCCC3)Nc1ccc(Cl)cc1Cl	-2	-11	19	0	1	8	.	.	.
CCOC(=O)N1CCN(c2ncnc3c2[nH]c2ccc(F)cc23)CC1	76*	19	26	4	2	71*	75*	27*	-6
N=C(N)c1ccc(OCCCCCOc2ccc(C(=N)N)cc2)cc1 (tested in a mixture with another compound)	.	.	.	.	.	33	.	.	.
COc1cc2c(cc1OC)C(COc1ccccc1OC)N(C(=O)c1ccco1)CC2 (stereo not drawn)	62*	-4	8	-1	0	-1	26	8	5
SMILES	Gli-Sufu antag	697 NFkB inh	Jurkat NFkB inh	CHOP UPR activ	XBP1 UPR activ	CHOP inhibitor	Gli antag conf	Gli cytotox	Wnt3a counter
COc1ccc(OC)c(-c2cc(C3CCN(c4ncccc4[N+](=O)[O-])CC3)[nH]n2)c1	-12	-3	-10	1	0	42	.	.	.
O=C(NCCCc1ccncc1)C1CCC(=O)N(CCc2cccc(F)c2)C1 (stereo not drawn)	-11	-7	-1	-1	-2	.	.	.	.
O=C(CSCc1ccccc1)NNc1c(F)c(F)cc(F)c1F	6	-6	-33	-1	7	.	.	.	.
COc1ccc(-c2nnc(SCC(=O)c3ccc(C)o3)o2)cc1	-12	.	.	.	.	-2	.	.	.
NC(=O)CC(NC(=O)c1cccc(Br)c1)c1ccc(N2CCN(c3ccc(F)cc3)CC2)c([N+](=O)[O-])c1 (stereo not drawn)	6	-23	14	-2	0	.	.	.	.
CN(Cc1ccccc1)S(=O)(=O)c1ccc(Cl)c(C(=O)NCc2cccnc2)c1	-8	-23	11	0	0	.	.	.	.
OC(C[n+]1ccccc1)c1ccccc1 (stereo not drawn)	1	-21	0	1	0	.	.	.	.
COc1ccc(/C=C2/C(=O)ON=C2C)cc1Br	-35	8	-6	1	-3	.	.	.	.
